Test results published in publication PMC11162967 (International Journal of Nanomedicine, 2024).
Converted amounts (≈) assume the structure as drawn.

Tests used:
[1] = In vitro dissolution; type: physicochemical; conditions: 37°C
[2] = tested on: Caco-2 cells; experiment: Cellular uptake in Caco-2 cell monolayer; type: in vitro ADME; conditions: Caco-2, 30 μM luteolin, 37°C, 4 h
[3] = tested on: Caco-2 cells; experiment: Cellular uptake mechanisms with endocytosis inhibitors; type: in vitro ADME
How it was run: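 Caco-2 cells seeded at 2.5×10^4 per well, cultured 14 days. Then rinsed and given test compound at 30 μM luteolin, 4 h at 37°C. Washed, lysed by ultrasonication, luteolin by HPLC normalised to BCA protein. Compared with uninhibited control.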

[4] = Saturated solubility; type: physicochemical; conditions: ultrapure water
How it was run: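 Excess test material added to 5 mL ultrapure water, shaken 24 h at 37°C. Undissolved drug removed by centrifugation (12,000 rpm, 30 min) and 0.22 μm filtration. Filtrate concentration measured by HPLC. n=3, mean ± SD.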

[5] = tested on: Caco-2 cells; experiment: Cytotoxicity study on Caco-2 cells; type: cell-based; conditions: under the experimental conditions (Figure S4)
[6] = tested on: HUA model mice; experiment: Anti-hyperuricemia study in HUA mice model; type: in vivo, ICR mice; conditions: oral 30 mg/kg luteolin for 2 weeks, compared with HUA group
How it was run: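 Male ICR mice, n=8 per group. Hyperuricemia induced by daily intraperitoneal potassium oxonate 300 mg/kg plus hypoxanthine 300 mg/kg in normal saline for seven consecutive days. Test compound given by gavage in normal saline at 30 mg/kg luteolin-equivalent for 2 weeks, including 1-week pretreatment. Vehicle and febuxostat 10 mg/kg (oral, one week) controls. Serum uric acid measured by commercial kit at end; one-way ANOVA.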

drug dissolved (cumulative dissolution) ([1]; SGF pH 1.2 with 0.5% Tween 80, within 3 min): 25.78%
drug dissolved (cumulative dissolution) ([1]; SIF pH 6.8 with 0.5% Tween 80, within 3 min): 48.47%
effect of chlorpromazine, indomethacin, or colchicine on cellular uptake ([3]; Caco-2 pretreated with inhibitor 1 h): no significant change
effect of sodium azide on cellular uptake ([3]; Caco-2 pretreated with sodium azide 650 μg/mL 1 h): significantly reduced
solubility at 24 h [4]: 0.94 ± 0.07 µg/mL (≈ 3.28 µM)
Structure (SMILES): O=c1cc(-c2ccc(O)c(O)c2)oc2cc(O)cc(O)c12 [LUT, Luteolin]
cellular uptake [2]: 25.89 ± 4.94 μg luteolin/mg cellular protein
viability of Caco-2 cells [5]: did not affect the viability
serum UA level reduction [6]: 51.67%
